Source: PubChem
The list is not random: actives were taken first. Their share in the collection is about 2.3%.
V1R ag counter: agonists of human V1a receptor, primary screen, counter-screen for OXTR agonist project, fluorescence, CHO-V1R cells; Vasopressin V1a receptor (Homo sapiens), P37288; Fluo-8 calcium fluorescence, agonist mode; 0% DMSO, 100% 3 nM vasopressin; activation, % at 3 µM; 320,000 compounds, 0.25% hits; AID 2797, 2010;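 active means activation above the mean activation of all tested compounds plus 3 SD, per screening run, cut at about 20% in these data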;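 further: signal is peak over basal fluorescence ratio across a 100 second FLIPR read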
Target sequence (P37288 whole entry, looked up): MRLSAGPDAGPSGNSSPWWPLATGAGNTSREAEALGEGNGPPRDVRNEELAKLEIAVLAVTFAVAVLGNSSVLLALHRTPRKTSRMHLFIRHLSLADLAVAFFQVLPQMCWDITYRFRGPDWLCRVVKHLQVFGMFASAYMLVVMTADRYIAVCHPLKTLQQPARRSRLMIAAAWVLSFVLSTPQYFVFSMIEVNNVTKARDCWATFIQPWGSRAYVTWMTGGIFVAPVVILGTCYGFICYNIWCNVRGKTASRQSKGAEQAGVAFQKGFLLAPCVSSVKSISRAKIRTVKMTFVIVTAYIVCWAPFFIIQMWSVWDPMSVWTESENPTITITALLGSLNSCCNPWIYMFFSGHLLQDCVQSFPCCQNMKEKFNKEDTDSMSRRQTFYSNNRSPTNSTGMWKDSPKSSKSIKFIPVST
TAAR1 antagonist: human TAAR1 antagonists, primary screen, Fluo-8 calcium fluorescence, CHO RD-HGA16 cells. 360,000 compounds, 1.5% hits. AID 624466, 2012. inhibition, % at 3 µM. antagonist. Trace amine-associated receptor 1 (Homo sapiens), Q96RJ0;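 active means inhibition above a per-plate cutoff, the mean inhibition of test compounds on that plate plus 3 SD, cut at about 49% in these data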;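 further: 0% = DMSO plus EC80 beta-PEA response and 100% = DMSO alone without agonist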
Target sequence (Q96RJ0 whole entry, looked up): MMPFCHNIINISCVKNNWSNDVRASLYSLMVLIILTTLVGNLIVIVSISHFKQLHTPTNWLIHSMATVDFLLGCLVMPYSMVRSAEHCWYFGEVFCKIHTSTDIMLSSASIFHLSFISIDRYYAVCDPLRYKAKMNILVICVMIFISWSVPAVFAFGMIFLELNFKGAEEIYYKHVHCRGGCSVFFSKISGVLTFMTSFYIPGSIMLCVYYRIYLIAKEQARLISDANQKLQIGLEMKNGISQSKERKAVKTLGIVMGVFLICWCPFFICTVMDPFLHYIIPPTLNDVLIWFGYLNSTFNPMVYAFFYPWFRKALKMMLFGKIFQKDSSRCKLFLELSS
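Material: RD-HGA16 CHO cells with stable hTAAR1 and Gα16; Dosing: single nominal final test compound concentration of 3 µM; Schedule: seeding 17-24 h prior, 75-min 37 °C, 30-min RT dye loading; Detection: kinetic Fluo-8 calcium fluorescence measurement; Measure: % inhibition from peak post-agonist over basal fluorescence ratio; Benchmarks: vehicle and agonist controls.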
OXTR agonist: human OXTR agonists, primary screen, fluorescence, CHO-OTR cells, Fluo-8 calcium | Oxytocin receptor (Homo sapiens), P30559 | Fluo-8 calcium fluorescence; normalized: DMSO 0%, oxytocin 100% | activation, % at 3 µM | 320,000 compounds, 0.32% hits;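 active means activation above the mean of all tested compounds plus 3 SD, cutoff set per screening run, cut at about 20% in these data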;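 further: peak over basal fluorescence ratio from a 100 s FLIPR kinetic read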
TAAR1 agonist: human TAAR1 agonists, primary screen, Fluo-8 calcium fluorescence, CHO RD-HGA16 cells | Trace amine-associated receptor 1 (Homo sapiens), Q96RJ0 | vehicle wells 0%, saturating PEA agonist 100% | activation, % at 3 µM | 360,000 compounds, 0.99% hits;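 active means activation above the mean activation of all test compounds in the run plus 3 SD, cut at about 38% in these data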
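System: CHO RD-HGA16 cells carrying human TAAR1 plus Gα16; Incubation: 17-24 h seeding, 75 min 37 °C dye, 30 min RT; Measured by: Fluo-8 fluorescence, 5 s baseline then 140 s kinetic read; Control set: DMSO and PEA EC100; Replication: single well for each compound.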
OXTR potentiate: human OXTR potentiators, primary screen, fluorescence, CHO-OTR cells, Fluo-8 calcium. Oxytocin receptor (Homo sapiens), P30559. Fluo-8 calcium fluorescence, potentiator mode; 0% = oxytocin EC15, 100% = EC100. activation, % at 3 µM. 320,000 compounds, 0.061% hits. AID 2445, 2010;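 active means activation above that plate's cutoff, the mean activation of tested compounds plus 3 SD, cut at about 6.6% in these data, passing the limit was not always enough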;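 further: 100% uses oxytocin at 75 nM as the full agonist control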
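Material: human OTR in CHO cells. Compound: 3.0 µM, one dose. Timing: compound 6 min at room temperature before oxytocin, 100 s read. Evaluation: % activation of max/min ratio relative to oxytocin controls. Replication: single well per compound, singlicate. Signal: Fluo-8 calcium dye fluorescence.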
TAAR1 ag confirm: human TAAR1 agonists, retest of hits, confirmation, Fluo-8 calcium fluorescence, CHO RD-HGA16 cells; scaled: DMSO 0%, maximal phenethylamine 100%; 2,400 compounds, 82% hits; shares compounds with TAAR1 agonist; activation, % at 3 µM;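 active means activation above a cutoff set at the run's mean compound activation plus 3 SD, cut at about 39% in these data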
Ga16 ag counter: nonselective calcium mobilization agonists, CHO-Ga16 cells, counter-screen for hTAAR1 agonist project, cell-based, fluorescence, CHO-Ga16 parental line | shares compounds with TAAR1 agonist | activation, % at 3 µM | AID 651787, 2012 | 2,400 compounds, 50% hits | Fluo-8 calcium fluorescence; normalized to maximal ATP response, DMSO zero;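 active means activation above the run cutoff, the mean activation over all tested wells plus 3 SD, cut at about 12% in these data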;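 further: 0% = DMSO wells and 100% = maximal ATP response on the peak over basal ratio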
TAAR1 desens: TAAR1 desensitization by agonist hits, confirmation, counter-screen for TAAR1 agonist project, cell-based, fluorescence, tachyphylaxis. shares compounds with TAAR1 agonist. CHO RD-HGA16 hTAAR1, Fluo-8 calcium, beta-PEA response inhibition. inhibition, % at 3 µM. 2,400 compounds, 46% hits. AID 651951, 2012;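 active means inhibition above the run cutoff, the mean inhibition of all test compounds plus 3 SD, cut at about 49% in these data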;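 further: beta-PEA stimulus applied at its EC80; loss of beta-PEA calcium signal after compound pretreatment read as receptor desensitization; 0% = DMSO with beta-PEA at EC80 and 100% = DMSO alone without agonist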
Ga16 antag count: inhibition of ATP-evoked calcium response in CHO-Ga16 cells, counter-screen for TAAR1 agonist project, cell-based, fluorescence. shares compounds with TAAR1 agonist. CHO-Ga16 ATP-induced calcium, Fluo-8 fluorescence. inhibition, % at 3 µM. 2,400 compounds, 39% hits;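 active means inhibition above the plate's mean compound inhibition plus 3 SD, computed per plate, cut at about 22% in these data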;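 further: 0% = EC80 ATP with DMSO and 100% = DMSO wells without ATP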
The depositor's hits bear a star; x = no result given; ! = a repeat was not active.

SMILES | V1R ag counter | TAAR1 antagonist | OXTR agonist | TAAR1 agonist | OXTR potentiate | TAAR1 ag confirm | Ga16 ag counter | TAAR1 desens | Ga16 antag count
COC(=O)C[C@H]1C=C[C@@H](NS(=O)(=O)c2ccccc2)[C@@H](CO)O1 | x | -10 | x | 0 | x | x | x | x | x
CC(=O)CSc1ccc(-c2nc3ccccc3[nH]2)cn1 | 0 | 13 | 1 | 4 | -2 | x | x | x | x
COc1ccc(-c2cc(-c3cccnc3)c(C#N)c(N)n2)cc1 | 1 | 37 | 0 | 46* | -3 | 29 | 10 | 38 | 22*
CCOC(=O)C1(CCc2ccccc2)CCN(C(=O)c2cc(C)nc(C)n2)CC1 | 0 | -4 | 0 | 2 | -6 | x | x | x | x
CCOc1ccc(-c2cc(C(=O)N3CCN(c4ccccn4)CC3)c3ccccc3n2)cc1 | 0 | 31 | -1 | 11 | -1 | x | x | x | x
Cc1ccc(S(=O)(=O)NCc2ccccc2NS(=O)(=O)c2ccc(C)cc2)cc1 | x | 23 | x | 0 | x | x | x | x | x
CC(C)CNC(=O)c1ccccc1-c1ccccc1C(=O)O | -1 | 3 | 0 | 54* | -12 | 7 | 5 | -2 | 7
O=C1CCC([N+](=O)[O-])C(C2CC=CCC2)N1 (stereo unspecified) | 1 | -19 | 1 | 2 | 3 | x | x | x | x
CCOC(=O)C1CCCN(C(=S)Nc2ccc(C)cc2C)C1 (stereo unspecified) | -1 | 60* | -1 | 69* | 2 | 34 | -1 | 31 | 9
Oc1ccc(C2CNCCc3c2cc(O)c(O)c3Cl)cc1 (stereo unspecified) | 1 | 13 | 1 | 62*! | -1 | 81* | 0 | 76* | 10
O=C(Nc1ccncc1)Nc1cccc(F)c1 | x | 46 | x | 92* | x | 104* | 12* | 84* | 17
CCC(CC)C(=O)Nc1cccc(C(=O)Nc2ccc(OC)cc2[N+](=O)[O-])c1 | 2 | 77* | 10 | 78* | -7 | 45* | 6 | 38 | 12
O[C@@H](Cc1ccccc1)[C@@H](/C=C/c1ccccc1)NCCc1ccccc1 | x | 36 | x | 53* | x | 90* | 18* | 48 | 24*
COc1cccc(-c2c(C(=O)N/N=C/c3ccc(C)s3)nnn2-c2nonc2N)c1 | 8 | 17 | 5 | 65* | -3 | 87* | 44* | 40 | 12
CCNC(=O)N1CCN(c2ccc(N3CCN(C(=O)NCC)[C@@H](C)C3)c(C)c2)[C@H](C)C1 | x | -23 | x | 0 | x | x | x | x | x
CC1(c2ccc(OC(F)F)cc2)NC(=O)N(CC(=O)Nc2ccc(OC(F)F)cc2)C1=O (stereo unspecified) | 28* | 83* | 40* | 103* | -16 | 97* | 46* | 82* | 56*
CCCn1c2ccccc2c2cnn(CC(=O)NC3CCCCC3)c(=O)c21 | 0 | -24 | -2 | 5 | -3 | x | x | x | x
COC(=O)[C@]12C[C@H](CC(=O)NCCc3ccccc3OC)C(=O)N(Cc3ccc4c(c3)OCO4)C1=C[C@H](COCc1ccccc1)O[C@@H]2C | x | x | x | x | x | x | 6 | x | 12
Cc1cccc(N2CCN(C(=S)Nc3ccc4nc(N5CCN(C)CC5)cc(C)c4c3)CC2C)c1 (stereo unspecified) | 1 | 85* | 6 | 93* | -5 | 103* | 44* | 94* | 35*
COc1cc(C(=O)N2CCC(n3c(C)nc4cc(F)ccc43)CC2)cc(OC)c1OC | 0 | -5 | 6 | 25 | -2 | x | x | x | x
CCC(=O)N(CC)c1nc(-c2ccc(OC)cc2)cs1 | 2 | 70* | 5 | 70* | -6 | 44* | 44* | 58* | 46*
CCc1c(Cc2cccc(F)c2)ncn1CCc1ccccc1OC | x | -18 | x | 40* | x | 50* | 5 | 15 | 13
CC(=O)C1CCC2C3C=CC4=CC(=O)CCC4(C)C3CCC12C (stereo unspecified) | x | 10 | x | 1 | x | x | x | x | x
COCCCNC(=S)N1CCN(S(C)(=O)=O)CC1 | 0 | 0 | 0 | 0 | 1 | x | x | x | x
Cc1cc(C(C)(C)CC(C)(C)C)ccc1OCCOCC[N+](C)(C)Cc1ccccc1 | 21* | 75* | 37* | 81* | -10 | 69* | 66* | 45 | 67*
SMILES | V1R ag counter | TAAR1 antagonist | OXTR agonist | TAAR1 agonist | OXTR potentiate | TAAR1 ag confirm | Ga16 ag counter | TAAR1 desens | Ga16 antag count
CCN1C(=O)/C(=C\C=C\c2ccccc2[N+](=O)[O-])SC1=S | x | 2 | x | 5 | x | x | x | x | x
CC(C)NS(=O)(=O)c1ccc(OCC(=O)Nc2ccc3c(c2)OCO3)c(Cl)c1 | 5 | 33 | 4 | 6 | -15 | x | x | x | x
CCCOc1ccc(C(=O)N2CCCc3ccccc32)cc1 | -1 | -4 | -2 | 3 | -10 | x | x | x | x
Nc1nc2c(ncn2[C@@H]2O[C@H](C(=O)NCCCc3ccccc3)[C@@H](O)[C@H]2O)c(=O)[nH]1 | x | -14 | x | 56* | x | 69* | -1 | 10 | 7
Cc1ccc(C(=O)NC(=S)NNC(=O)c2cccc([N+](=O)[O-])c2)cc1 | x | 17 | x | 83* | x | 101* | 75* | 62* | 35*
COc1ccc(-c2cc(C(F)(F)F)nc(SCC(=O)NCc3cccs3)n2)cc1OC | 0 | -24 | -3 | 0 | -4 | x | x | x | x
COc1ccc(-c2csc(Nc3ccc(S(=O)(=O)Nc4cc(OC)nc(OC)n4)cc3)n2)cc1 | 1 | 34 | 6 | -1 | -11 | x | x | x | x
CCOc1ccc(C(=O)NNC(=O)CNC(=O)c2ccc(C)s2)cc1OC | 0 | -18 | 1 | 12 | -2 | x | x | x | x
COc1cccc(NC(=S)N2CCc3cc(OC)c(OC)cc3C2)c1 | 9 | -27 | 0 | 2 | 1 | x | x | x | x
O=C(CN1CCN(CC(=O)Nc2ccccc2Cl)CC1)NCC1(N2CCOCC2)CCCCC1 | x | -20 | x | 1 | x | x | x | x | x
